Measured values from ChEMBL document CHEMBL5104181, “Development of Hydrogen Sulfide-Releasing Carbonic Anhydrases IX- and XII-Selective Inhibitors with Enhanced Antihyperalgesic Action in a Rat Model of Arthritis” (J Med Chem, 2022).
The source made the active and inactive calls. The rule behind the calls is not given here.

Columns and labels:
Carbonic anhydrase 1 = Carbonic anhydrase 1 (Homo sapiens, UniProt P00915); assay: Inhibition of recombinant human CA1 pre-incubated for 15 mins by phenol red dye based stopped flow CO2 hydration assay
Carbonic anhydrase 2 = Carbonic anhydrase 2 (Homo sapiens, UniProt P00918); assay: Inhibition of recombinant human CA2 pre-incubated for 15 mins by phenol red dye based stopped flow CO2 hydration assay
Carbonic anhydrase 4 = Carbonic anhydrase 4 (Homo sapiens, UniProt P22748); assay: Inhibition of recombinant human CA4 pre-incubated for 15 mins by phenol red dye based stopped flow CO2 hydration assay
Carbonic anhydrase 9 = Carbonic anhydrase 9 (Homo sapiens, UniProt Q16790); assay: Inhibition of recombinant human CA9 pre-incubated for 15 mins by phenol red dye based stopped flow CO2 hydration assay
Carbonic anhydrase 12 = Carbonic anhydrase 12 (Homo sapiens, UniProt O43570); assay: Inhibition of recombinant human CA12 pre-incubated for 15 mins by phenol red dye based stopped flow CO2 hydration assay
Liver [1] = assay: Induction of H2S release in rat liver microsomes at 150 uM incubated for 90 mins by methylene blue based UV-Vis spectrophotometer analysis; assay type: functional; conditions: Homogenate, in the assay text read “rat liver homogenate” for “rat liver microsomes”
Outline: (§1)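 Rat liver homogenized 1/20 w/v in ice-cold 50 mM potassium phosphate pH 7.4, diluted further 1:10; compound 150 μM final (30 mM DMSO stock) in airtight vials at 37 °C, 0–90 min. H2S trapped with zinc acetate, proteins precipitated with TCA, then N,N-dimethyl-p-phenylenediamine/FeCl3; methylene blue A667 after 30 min at 25 °C; Na2S calibration 1–250 μM; compound-free baseline; triplicate.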

Liver [2] = assay: Induction of H2S release in rat liver microsomes assessed as half life of H2S release at 150 uM incubated for 90 mins by methylene blue based UV-Vis spectrophotometer analysis; assay type: functional; conditions: Homogenate, in the assay text read “rat liver homogenate” for “rat liver microsomes”; outline: as §1
Liver [3] = assay: Induction of H2S release in rat liver microsomes assessed as Cmax of H2S release at 150 uM measured after 90 mins by methylene blue based UV-Vis spectrophotometer analysis; assay type: functional; conditions: Homogenate, in the assay text read “rat liver homogenate” for “rat liver microsomes”; outline: as §1
Rattus norvegicus [4] = assay: (§2) Antinociceptive activity against complete freund's adjuvant-induced arthritic Sprague-Dawley rat model assessed as reduction in mechanical hyperalgesia induced hypersensitivity at 10 to 30 mg/kg, po administered as single dose starting from day 14 post CFA injection and measured upto 75 mins by Paw pressure test; assay type: functional, organism-based; conditions: dose 10-30 mg/kg
Rattus norvegicus [5] = assay: as §2, with “increase” for “reduction”, “weight tolerated on ipsilateral paw” for “mechanical hyperalgesia induced hypersensitivity”, “after 15 to 45” for “upto 75”; assay type: functional, organism-based; conditions: dose 10-30 mg/kg, time lower 15.0 min, time upper […]
Rattus norvegicus [6] = assay: (§3) Antinociceptive activity against complete freund's adjuvant-induced arthritic Sprague-Dawley rat model assessed as reduction in spontaneous pain by measuring difference in weight tolerance on contralateral and ipsilateral paw administered orally as single dose starting from day 14 post CFA injection and measured after 30 to 45 mins by Incapacitance test; assay type: functional, organism-based; conditions: dose 1-30 mg/kg, route po, time lower 30.0 min, time upper […], DDE = dose-dependent effect
Outline: (§4)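 Sprague Dawley rats 200–250 g, CFA 50 μL intra-articular into left tibiotarsal joint on day 0 (saline controls). On day 14, single oral dose in 1% CMC (hybrids 1, 10, 30 mg/kg; single agents 13.23 or 17.71 mg/kg). Incapacitance apparatus, rats on hind paws on 65° inclined plane; Δ weight = contralateral minus ipsilateral load over time; 8 rats, two experimental sets, mean (SEM).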

[7] = Toxicity in Sprague-Dawley rat model of complete freund's adjuvant-induced arthritis assessed as effect on autonomical parameters at 30 mg/kg, po measured for 24 hrs by Irwin test; assay type: organism-based; conditions: in vivo
Outline: (§5)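 Single oral 30 mg/kg dose (1% CMC suspension) in CFA-arthritic Sprague Dawley rats; animals observed 24 h. Irwin screen in individual transparent cage scoring 26 autonomic, behavioral and neurological parameters; some signs recorded as present/absent, skin colour qualitatively, others semiquantitatively on observer scales (0 to +4, −4 to 0, or −4 to +4).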

[8] = Toxicity in Sprague-Dawley rat model of complete freund's adjuvant-induced arthritis assessed as effect on behavioral parameters at 30 mg/kg, po measured for 24 hrs by Irwin test; assay type: organism-based; conditions: in vivo; outline: as §5
[9] = Toxicity in Sprague-Dawley rat model of complete freund's adjuvant-induced arthritis assessed as effect on neurological parameters at 30 mg/kg, po measured for 24 hrs by Irwin test; assay type: organism-based; conditions: in vivo; outline: as §5
Liver [10] = assay: Induction of H2S release in rat liver microsomes assessed as Cmax of H2S release at 150 uM measured after 20 mins by methylene blue based UV-Vis spectrophotometer analysis; assay type: functional; conditions: Homogenate, in the assay text read “rat liver homogenate” for “rat liver microsomes”; outline: as §1
Rattus norvegicus [11] = assay: Antinociceptive activity against complete freund's adjuvant-induced arthritic Sprague-Dawley rat model assessed as increase in weight tolerated on ipsilateral paw at 13.23 mg/kg, po administered as single dose starting from day 14 post CFA injection and measured after 15 to 45 mins by Paw pressure test; assay type: functional, organism-based; conditions: time lower 15.0 min, time upper […]
Rattus norvegicus [12] = assay: as §3, with “paw at 13.23 mg/kg, po” for “paw”, “administered” for “administered orally”, “after 15 to” for “after”, “30” for “30 to 45”; assay type: functional, organism-based; conditions: time 15-30 min; outline: as §4
Rattus norvegicus [13] = assay: Antinociceptive activity against complete freund's adjuvant-induced arthritic Sprague-Dawley rat model assessed as reduction in mechanical hyperalgesia induced hypersensitivity administered orally as single dose starting from day 14 post CFA injection and measured upto 75 mins by Paw pressure test; assay type: functional, organism-based; conditions: dose 1-30 mg/kg, route po, DDE = dose-dependent effect
Rattus norvegicus [14] = assay: as §3, with “paw at 10 mg/kg, po” for “paw”, “administered” for “administered orally”, “upto 75” for “after 30 to 45”; assay type: functional, organism-based; outline: as §4

Chain of Carbonic anhydrase 4 (P22748 whole entry): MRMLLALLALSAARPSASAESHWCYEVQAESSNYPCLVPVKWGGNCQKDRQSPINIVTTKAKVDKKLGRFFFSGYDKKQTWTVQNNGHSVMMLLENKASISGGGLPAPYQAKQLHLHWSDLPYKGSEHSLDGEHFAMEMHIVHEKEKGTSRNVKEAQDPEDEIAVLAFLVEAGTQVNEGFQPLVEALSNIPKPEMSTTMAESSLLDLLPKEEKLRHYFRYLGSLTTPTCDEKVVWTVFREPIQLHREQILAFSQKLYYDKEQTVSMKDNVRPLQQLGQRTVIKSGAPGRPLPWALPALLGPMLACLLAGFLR
Chain of Carbonic anhydrase 12 (O43570 whole entry): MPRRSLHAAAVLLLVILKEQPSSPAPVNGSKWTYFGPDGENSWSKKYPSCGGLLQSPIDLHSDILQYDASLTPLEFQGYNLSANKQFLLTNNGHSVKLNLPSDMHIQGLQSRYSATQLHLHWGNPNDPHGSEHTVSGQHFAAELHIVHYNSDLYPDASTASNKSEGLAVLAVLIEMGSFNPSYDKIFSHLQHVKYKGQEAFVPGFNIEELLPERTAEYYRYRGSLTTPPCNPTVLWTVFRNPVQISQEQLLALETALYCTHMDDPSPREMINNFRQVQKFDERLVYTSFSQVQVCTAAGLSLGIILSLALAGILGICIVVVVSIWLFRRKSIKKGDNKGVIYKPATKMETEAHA
Chain of Carbonic anhydrase 1 (P00915 whole entry): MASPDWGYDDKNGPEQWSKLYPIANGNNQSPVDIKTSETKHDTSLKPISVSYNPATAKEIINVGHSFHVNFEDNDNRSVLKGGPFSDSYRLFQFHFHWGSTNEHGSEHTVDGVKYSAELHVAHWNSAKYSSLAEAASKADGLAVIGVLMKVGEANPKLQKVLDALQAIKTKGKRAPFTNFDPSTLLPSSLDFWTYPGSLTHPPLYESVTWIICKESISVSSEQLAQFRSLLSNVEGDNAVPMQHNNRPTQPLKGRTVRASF

Row | Compound | Ki (Carbonic anhydrase 1) | Ki (Carbonic anhydrase 2) | Ki (Carbonic anhydrase 4) | Ki (Carbonic anhydrase 9) | Ki (Carbonic anhydrase 12) | Activity (Liver [1]) | T1/2 (Liver [2]) | Cmax (Liver [3]) | Activity (Rattus norvegicus [4]) | Activity (Rattus norvegicus [5]) | Activity (Rattus norvegicus [6]) | Activity [7] | Activity [8] | Activity [9] | Cmax (Liver [10]) | Activity (Rattus norvegicus [11]) | Activity (Rattus norvegicus [12]) | Activity (Rattus norvegicus [13]) | Activity (Rattus norvegicus [14])
1 | NS(=O)(=O)c1ccc(CCN(Cc2ccc(Cl)cc2)C(=O)c2ccc(-c3cssc3=S)cc2)cc1 | 5510 nM | 2970 nM | 430 nM | 24 nM | 9.8 nM | – | – | – | – | – | – | – | – | – | – | – | – | – | –
2 | COc1ccc(CN(CCc2ccc(S(N)(=O)=O)cc2)C(=O)c2ccc(-c3cssc3=S)cc2)cc1 | 2210 nM | 589 nM | 1590 nM | 50.3 nM | 76.4 nM | – | – | – | – | – | – | – | – | – | – | – | – | – | –
3 | CN(C)c1ccc(CN(CCc2ccc(S(N)(=O)=O)cc2)C(=O)c2ccc(-c3cssc3=S)cc2)cc1 | 4260 nM | 995 nM | 3410 nM | 22.7 nM | 9.5 nM | – | – | – | – | – | – | – | – | – | – | – | – | – | –
4 | NS(=O)(=O)c1ccc(CCNCc2cccc3ccccc23)cc1 | – | – | – | 45.3 nM | – | – | – | – | – | – | – | – | – | – | – | – | – | – | –
5 | CSc1ccc(CN(CCc2ccc(S(N)(=O)=O)cc2)C(=O)c2ccc(-c3cssc3=S)cc2)cc1 | 7210 nM | 9650 nM | 404 nM | 46.2 nM | 8.4 nM | Active | 4.3 min | 7.9 µM | Active | Active | Dde | Non-Toxic | Non-Toxic | Non-Toxic | – | – | – | – | –
6 | NS(=O)(=O)c1ccc(CCN(Cc2ccc(F)cc2)C(=O)c2ccc(-c3cssc3=S)cc2)cc1 | 5320 nM | 600 nM | > 10000 nM | 46.3 nM | 65.3 nM | – | – | – | – | – | – | – | – | – | – | – | – | – | –
7 | COc1ccc(CN(CCc2ccc(S(N)(=O)=O)cc2)C(=O)c2ccc(-c3cssc3=S)cc2)cc1OC | – | 218 nM | 293 nM | 18.6 nM | 8.9 nM | – | – | – | – | – | – | – | – | – | – | – | – | – | –
8 | O=C(O)c1ccc(-c2cssc2=S)cc1 | – | – | – | – | – | Active | 3.1 min | – | – | – | – | – | – | – | 12.1 µM | Active | Active | – | –
9 | NS(=O)(=O)c1ccc(CCN(CCc2ccccc2)C(=O)c2ccc(-c3cssc3=S)cc2)cc1 | 4390 nM | 661 nM | 243 nM | 126 nM | 9.6 nM | – | – | – | – | – | – | – | – | – | – | – | – | – | –
10 | N#Cc1ccc(CN(CCc2ccc(S(N)(=O)=O)cc2)C(=O)c2ccc(-c3cssc3=S)cc2)cc1 | > 10000 nM | 4830 nM | 46.2 nM | 40.3 nM | 8.8 nM | – | – | – | – | – | – | – | – | – | – | – | – | – | –
11 | NS(=O)(=O)c1ccc(CCN(Cc2csc3ccccc23)C(=O)c2ccc(-c3cssc3=S)cc2)cc1 | > 10000 nM | 2480 nM | 48 nM | 2.4 nM | 8 nM | Active | 4.3 min | 7.9 µM | Active | Active | Dde | Non-Toxic | Non-Toxic | Non-Toxic | – | – | – | – | –
12 | NS(=O)(=O)c1ccc(CCN(Cc2ccc([N+](=O)[O-])cc2)C(=O)c2ccc(-c3cssc3=S)cc2)cc1 | 7450 nM | 919 nM | > 10000 nM | 36.6 nM | 32.9 nM | – | – | – | – | – | – | – | – | – | – | – | – | – | –
13 | NS(=O)(=O)c1ccc(CCN(Cc2ccc(Br)cc2)C(=O)c2ccc(-c3cssc3=S)cc2)cc1 | 7700 nM | 3660 nM | 1040 nM | 19.1 nM | 12.9 nM | – | – | – | – | – | – | – | – | – | – | – | – | – | –
14 | NS(=O)(=O)c1ccc(CCN(Cc2ccccc2)C(=O)c2ccc(-c3cssc3=S)cc2)cc1 | – | 480 nM | 4340 nM | 43 nM | 9.7 nM | – | – | – | – | – | – | – | – | – | – | – | – | – | –
15 | N#CCCN(CCc1ccc(S(N)(=O)=O)cc1)C(=O)c1ccc(-c2cssc2=S)cc1 | 429 nM | 60.4 nM | 523 nM | 28.7 nM | 9.1 nM | – | – | – | – | – | – | – | – | – | – | – | – | – | –
16 | COc1cc([N+](=O)[O-])ccc1CN(CCc1ccc(S(N)(=O)=O)cc1)C(=O)c1ccc(-c2cssc2=S)cc1 | 6700 nM | 2950 nM | 4090 nM | 4.1 nM | 7.7 nM | Active | 4.3 min | 7.9 µM | – | – | Dde | Non-Toxic | Non-Toxic | Non-Toxic | – | – | – | Dde | –
17 | NS(=O)(=O)c1ccc(CCN(Cc2cccc3ccccc23)C(=O)c2ccc(-c3cssc3=S)cc2)cc1 | > 10000 nM | 4460 nM | 244 nM | 15.6 nM | 7 nM | Active | 4.3 min | 7.9 µM | Active | Active | – | Non-Toxic | Non-Toxic | Non-Toxic | – | – | – | – | Active
